Measured values from different studies.
Compare with care: the assays were run in different laboratories.
Target: Tyrosine-protein kinase Fer (FER, Homo sapiens, UniProt P16591)

COc1ncc2cc3ccccc3nc2c1C#N — remaining binding (cell-free assay, competition with immobilised ligand; 5 µM): 100%
Nc1ncc2c(n1)-c1c([nH]c3ccc(C#CC4CC4)cc13)CCCC2 — remaining binding (binding, competition with immobilised ligand; 1 µM): 100%
COc1cnc(Nc2cccc(S(N)(=O)=O)c2)nc1N1CCN(c2ccccc2)C(=O)C1 — remaining binding (binding, competition with immobilised ligand; 1 µM): 100%
Cc1c(C(=O)O)cc(-c2ccc(C3CCNCC3)cc2)c2ccc(-c3ccc(C(F)(F)F)cc3)cc12 — remaining binding (binding, competition with immobilised ligand; 1 µM): 100%
O=C(NCCCN1CCOCC1)c1ccc(Nc2nccc(-c3cc4ccccc4s3)n2)cc1 — remaining binding (binding, competition with immobilised ligand; 1 µM): 100%
CN(C)c1ncc(F)c(-c2cnn3ncccc23)n1 — remaining binding (binding; 1 µM): 82%
O=C(c1ccc(Nc2ncc(Cl)c(-c3ccc(Cl)s3)n2)cc1)N1CCC(N2CCCC2)CC1 — remaining binding (binding, competition with immobilised ligand; 1 µM): 81%
CC(=O)N1CCC(c2ccc(C(=O)NC(=N)N)cc2C(F)(F)F)CC1 — remaining binding (cell-free assay, competition with immobilised ligand; 1 µM): 96%
Cc1cnn2ncc(-c3ccnc(N(C)C)n3)c2c1 — remaining binding (binding; 1 µM): 92%
CC(=O)C1=C(C)N(c2cccc(C(F)(F)F)c2)C(=O)N[C@@H]1c1ccc(C#N)nc1 — remaining binding (cell-free assay, competition with immobilised ligand; 1 µM): 96.9%
O=C(c1ccc(Nc2nccc(-c3cc4ccccc4s3)n2)cc1)N1CCC(N2CCCC2)CC1 — remaining binding (binding, competition with immobilised ligand; 1 µM): 100%
c1cnn2ncc(-c3ccnc(N4CCC45COC5)n3)c2c1 — remaining binding (binding; 1 µM): 91%
C[C@@]1(Cc2ccc(C#N)cc2)C(=O)N(c2cc(Cl)cc(Cl)c2)c2ncc(C(=O)NC3(c4nc(C5CCC5)no4)CC3)n21 — remaining binding (cell-free assay, competition with immobilised ligand; 1 µM): 100%
C[C@@H]1CCN(c2nccc(-c3cnn4ncccc34)n2)C1 — remaining binding (binding; 1 µM): 100%
CNC(=O)[C@@H]1CC[C@@H](n2c(-c3ccc4cnccc4c3)nc3ccc(C(=O)NCc4cccc(C(N)=O)c4)cc32)C1 — remaining binding (binding, competition with immobilised ligand; 1 µM): 100%
CN(c1nccc(-c2cnn3ncccc23)n1)C1CC1 — remaining binding (binding; 1 µM): 100%
CCC(=O)N[C@@H]1CC[C@H](C(=O)N(C)c2ccc(-c3nc4ccccc4o3)cc2)C1 — remaining binding (cell-free assay, competition with immobilised ligand; 1 µM): 99%
C[C@@H](c1ccc(-n2cnc3c(N)ncnc32)cc1)N1CCc2nn(C)c(Cc3ccccc3)c2C1=O — remaining binding (binding, competition with immobilised ligand; 0.1 µM): 100%
O=C(NCC1CCOCC1)c1n[nH]cc1NC(=O)c1c(F)cccc1F — remaining binding (binding, competition with immobilised ligand; 1 µM): 100%
CC(=O)c1c(NS(C)(=O)=O)c2cc(-c3ccc(Cl)cc3)c(-c3ccc(Cl)cc3Cl)nc2n(C)c1=O — remaining binding (cell-free assay, competition with immobilised ligand; 1 µM): 100%
N[C@H]1CCN(c2nccc(-c3cnn4ncccc34)n2)C1 — remaining binding (binding; 1 µM): 97%
